# The source made the active and inactive calls. The calls are words filed in the database; no cut-off is given here.
# Assays:
# [1] = tested on: HepG2; assay: Increase in glucose consumption in human HepG2 cells assessed as Gx/GDMSO ratio at 5 mM by glucose oxidase assay; format: functional
# Outline: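 HepG2 glucose consumption screen. Test compounds at 25 μM, metformin at 5 mM. Activity expressed as ratio of glucose consumption to DMSO-treated cells (Gx/G_DMSO).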
# [2] = tested on: L6; assay: Induction of glycolysis in rat L6 cells assessed as reduction in cellular ATP production at 20 uM measured after 24 hrs; format: functional, cell-based
# Outline: (§1)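 L6 myotubes treated with DMSO, compound or RGZ (20 μM) at the indicated concentrations for 24 h. Culture supernatants assayed for glucose consumption and lactate release; lysed cells assayed for ATP, normalized to protein. Mean ± SD of 3 independent experiments vs DMSO.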
# [3] = tested on: Mus musculus; assay: Anti-diabetic activity in high fat diet-fed KK-Ay mouse model of obesity and diabetes assessed as improved pathological changes in pancreas at 5 mg/kg, po by hematoxylin and eosin staining based histopathological analysis; format: functional, organism-based
# Outline: (§2)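 Mice sacrificed at study end, with KK-Ay given 50 or 100 mg/kg compound or 5 mg/kg rosiglitazone orally and C57BL/6J as normal controls. Kidney and pancreas sections H&E stained, imaged at 200×, pathological changes scored. Mean ± SD of 8-9 mice per group.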
# [4] = Effect on high fat diet-fed KK-Ay mouse model of obesity and diabetes assessed as water intake at 5 mg/kg, po (reference value: 21.2 +/- 4.17 ml/day); format: ADME, organism-based; conditions: in vivo
# Outline: (§3)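 KK-Ay mice on lipogenic diet, with C57BL/6J mice as normal controls, dosed orally at 50 or 100 mg/kg (test) or 5 mg/kg (RGZ). Food intake (g/day), water intake (mL/day) and body weight recorded before and after treatment; body weight gain calculated. Mean±SD, 8-9 mice per group.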
# [5] = tested on: Mus musculus; assay: Antidiabetic activity in KK-Ay mouse assessed as effect on cholesterol level at 5 mg/kg, […] by ELISA (reference value: 7.38 +/- 1.03 mM); format: functional
# [6] = tested on: Mus musculus; assay: Antidiabetic activity in KK-Ay mouse assessed as effect on LDL level at 5 mg/kg, […] by ELISA (reference value: 1.11 +/- 0.24 mM); format: functional
# [7] = tested on: Mus musculus; assay: Antidiabetic activity in KK-Ay mouse assessed as effect on glycosylated haemoglobin level at 5 mg/kg, po for 50 days by glucose oxidase method (reference value: 8.74 +/- 1.08%); format: functional; conditions: time 50 day
# Outline: (§4)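 Lipogenic-diet KK-Ay mice given 50 or 100 mg/kg compound or 5 mg/kg rosiglitazone orally for 50 days, C57BL/6J as normal controls. Fasting blood glucose, glycosylated haemoglobin, AGE, insulin, HOMA-IR, cholesterol, LDL-c, TG, serum creatinine and BUN determined. Mean ± SD, 8-9 mice per group.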
# [8] = Effect on high fat diet-fed KK-Ay mouse model of obesity and diabetes assessed as food intake at 5 mg/kg, po (reference value: 5.67 +/- 0.55 g/day); format: ADME, organism-based; conditions: in vivo; outline: as §3
# [9] = tested on: Mus musculus; assay: Anti-diabetic activity in high fat diet-fed KK-Ay mouse model of obesity and diabetes assessed reduction in total protein level in urine at 5 mg/kg, po measured after 24 hrs; format: functional, organism-based
# Outline: (§5)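 Before study end, 24-h urine collected from C57BL/6J controls and KK-Ay mice (untreated, oral 50 or 100 mg/kg compound, or 5 mg/kg rosiglitazone). Volume, glucose, total protein and microalbumin measured by kits. Mean ± SD, 8-9 mice per group, vs C57BL/6J or untreated KK-Ay.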
# [10] = tested on: Mus musculus; assay: Anti-diabetic activity in overnight fasted diabetic KK-Ay mouse assessed as increase in insulin responsiveness by measuring blood glucose at 5 mg/kg, po measured after 35 days by insulin tolerance test; format: functional, organism-based; conditions: time 35.0 day
# Outline: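 KK-Ay mice orally treated with 50 or 100 mg/kg compound or 5 mg/kg rosiglitazone, C57BL/6J as normal controls. After 35 days of treatment, oral glucose tolerance test and insulin tolerance test run. Blood glucose plotted against time, AUC calculated. Mean ± SD, 8-9 mice per group.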
# [11] = tested on: Mus musculus; assay: Antidiabetic activity in KK-Ay mouse assessed as effect on insulin level at 5 mg/kg, […] by ELISA (reference value: 226 +/- 15.5 mU/l); format: functional
# [12] = tested on: L6; assay: Increase in glucose consumption in rat L6 cells at 20 uM after 24 hrs by glucose oxidase assay; format: functional, cell-based; outline: as §1
# [13] = tested on: Mus musculus; assay: Antidiabetic activity in KK-Ay mouse assessed as effect on Triglycerides level at 5 mg/kg, po for 24 hrs by ELISA (reference value: 4.01 +/- 1.83 mM); format: functional
# [14] = Effect on high fat diet-fed KK-Ay mouse model of obesity and diabetes assessed as total body weight gain at 5 mg/kg, po (reference value: 43.5 +/- 5.24 g); format: ADME, organism-based; conditions: in vivo; outline: as §3
# [15] = tested on: HepG2; assay: Increase in glucose consumption in human HepG2 cells at 20 uM measured after 24 hrs; format: functional, cell-based
# Outline: (§6)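 HepG2 cells treated 24 h at the indicated concentrations; RGZ as reference. Supernatants used for glucose consumption and lactate release; lysed cells used for ATP, normalized to protein content. Mean ± SD of 3 or 4 separate experiments; compared with DMSO.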
# [16] = tested on: Mus musculus; assay: Antidiabetic activity in KK-Ay mouse assessed as reduction in fasting blood glucose level at 5 mg/kg, po for 50 days by glucose oxidase method (reference value: 13.2 +/- 2.06 mM); format: functional; conditions: time 50 day; outline: as §4
# [17] = tested on: L6; assay: Induction of glycolysis in rat L6 cells assessed as increase in lactate release at 20 uM measured after 24 hrs
# [18] = tested on: L6; assay: Increase in glucose consumption in rat L6 cells at 20 uM measured after 24 hrs; format: functional, cell-based; outline: as §1
# [19] = tested on: Mus musculus; assay: Antidiabetic activity in KK-Ay mouse assessed as effect on serum Creatinine level at 5 mg/kg, po for 24 hrs by ELISA (reference value: 124 +/- 35.1 uM); format: functional
# [20] = tested on: Mus musculus; assay: Antidiabetic activity in KK-Ay mouse assessed as effect on AGE level at 5 mg/kg, […] by ELISA (Rvb 2.85 +/- 0.92 ug/ml); format: functional
# [21] = tested on: Mus musculus; assay: Anti-diabetic activity in high fat diet-fed KK-Ay mouse model of obesity and diabetes assessed as reduction in microalbumin level in urine at 5 mg/kg, po measured after 24 hrs; format: functional, organism-based; outline: as §5
# [22] = tested on: Mus musculus; assay: Anti-diabetic activity in high fat diet-fed KK-Ay mouse model of obesity and diabetes assessed as improved pathological changes in kidney at 5 mg/kg, po by hematoxylin and eosin staining based histopathological analysis; format: functional, organism-based; outline: as §2
# [23] = tested on: HepG2; assay: Induction of glycolysis in human HepG2 cells assessed as increase in lactate release at 20 uM measured after 24 hrs
# [24] = tested on: HepG2; assay: Induction of glycolysis in human HepG2 cells assessed as reduction in cellular ATP production at 20 uM measured after 24 hrs; format: functional, cell-based; outline: as §6
# [25] = tested on: Mus musculus; assay: Antidiabetic activity in KK-Ay mouse assessed as effect on BUN level at 5 mg/kg, […] by ELISA (reference value: 12.8 +/- 2.97 mM); format: functional
# [26] = tested on: Mus musculus; assay: Antidiabetic activity in KK-Ay mouse assessed as effect on HOMA-IR level at 5 mg/kg, […] by ELISA (reference value: 137 +/- 18.4); format: functional
compound,measurement,setting,value
CN(C)C(=N)NC(=N)N [METFORMIN],Ratio,[1],1.53
CN(CCOc1ccc(CC2SC(=O)NC2=O)cc1)c1ccccn1 (stereo unspecified) [ROSIGLITAZONE],Activity,[2],Dose-Dependent Effect
same,Activity,[3],Active
same,Activity,[4],6.1 mL/day
same,Activity,[5],8.31 mM
same,Activity,[6],1.08 mM
same,Activity,[7],6.09%
same,Activity,[8],4.58 g/day
same,Activity,[9],Active
same,Activity,[10],Active
same,Activity,[11],89.3 mU/L
same,Activity,[12],Active
same,Activity,[13],1.84 mM
same,Activity,[14],6.82 g
same,Activity,[15],Active
same,Activity,[16],7.66 mM
same,Activity,[17],Active
same,Activity,[18],Active
same,Activity,[19],51.6 µM
same,Activity,[20],1.27 µg/mL
same,Activity,[21],Active
same,Activity,[22],Active
same,Activity,[23],Active
same,Activity,[24],Active
same,Activity,[25],12 mM
same,Activity,[26],30.4
